Results on 7 molecules are retold here after ChEMBL document CHEMBL3259574, “Environmentally benign synthesis and antimicrobial study of novel chalcogenophosphates” (Bioorg Med Chem Lett, 2014).

Each structure is given as a SMILES string.

Data set [1] deals with Pisum sativum. The data set is described as follows: Toxicity in pea seed germination assessed as seedling fresh weight. The data set is classed as organism-based. The following applies: lathyrus oleraceus, in vivo.
The test system of data set [2] is Staphylococcus aureus. The data set can be described thus: Antimicrobial activity against Staphylococcus aureus MTCC1430 assessed as zone diameter at 100 ug/ml after 24 hrs incubation by agar diffusion as say cup method. The data set is classed as functional. The following applies: MTCC1430, 24 h, read-out: DIZ. Put shortly:
(§1)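 Agar cup diffusion on nutrient agar plates. Solidified plates were spread with 0.1% cell suspension (10^6 CFU/mL) of the test organism and held 15 min, then 6 mm wells were cut. Samples at 100 µg/mL in DMSO went into the wells, and plates were incubated 24 h at 30–35 °C. Inhibition zone diameter was measured in mm by digital vernier caliper. Triplicate parallel sets gave mean ± standard deviation, compared by ANOVA with Tukey test (P < 0.01).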
For orientation: In agar diffusion tests the substance spreads into inoculated agar from a disc or well.

Data set [3] relates to Vigna mungo. The data set is described as follows: Toxicity in mung seed germination assessed as seedling fresh weight. The data set is classed as organism-based. The following applies: in vivo.
In data set [4] the test system is Pseudomonas aeruginosa. The data set can be described thus: Antimicrobial activity against Pseudomonas aeruginosa MTCC424 assessed as zone diameter at 100 ug/ml after 24 hrs incubation by agar diffusion as say cup method. The data set is classed as functional. The following applies: MTCC424, 24 h, read-out: DIZ. The procedure, abridged:
as §1

Data set [5] deals with Cicer arietinum. The data set is described as follows: Toxicity in gram seed germination assessed as seedling fresh weight. The following applies: in vivo. The data set is classed as organism-based.
For data set [6], the system named is Cicer arietinum. The data set can be described thus: Toxicity in gram seed germination assessed as seedling length. The class given is organism-based. Particulars: in vivo.
The test system of data set [7] is Bacillus subtilis. The data set can be described thus: Antimicrobial activity against Bacillus subtilis MTCC121 assessed as zone diameter at 100 ug/ml after 24 hrs incubation by agar diffusion as say cup method. The class given is functional. The following applies: MTCC121, 24 h, read-out: DIZ. The procedure, abridged:
as §1

The test system of data set [8] is Escherichia coli. The data set is described as follows: Antimicrobial activity against Escherichia coli MTCC1610 assessed as zone diameter at 100 ug/ml after 24 hrs incubation by agar diffusion as say cup method. The data set is classed as functional. The following applies: MTCC1610, 24 h, read-out: DIZ. Put shortly: as §1
Data set [9] relates to Pisum sativum. The data set is described as follows: Toxicity in pea seed germination assessed as seedling length. The class given is organism-based. The following applies: lathyrus oleraceus, in vivo.
Data set [10] concerns Candida albicans. The data set is described as follows: Antimicrobial activity against Candida albicans MTCC227 assessed as zone diameter at 100 ug/ml after 24 hrs incubation by agar diffusion as say cup method. The class given is functional. Particulars: MTCC227, 24 h, read-out: DIZ. The procedure, abridged:
as §1

For `CCOP(=O)(OCC)[Se]c1ccccc1`, the Activity result in data set [1], in data set [3], in data set [5], in data set [6] and in data set [9] was “Non-toxic” each time. Moreover, the zone of inhibition at 100 µg/mL came out at 30.2 mm in data set [2]; 32.1 mm in data set [4]; 31.6 mm in [7]; 24.3 mm in data set [8]; 34 mm in data set [10].

As to `COP(=O)(OC)[Se]c1ccccc1`, the zone of inhibition at 100 µg/mL in [2] worked out at 28.4 mm; in [4], 25.6 mm; in data set [7], 22.1 mm; in [8], 22.5 mm; in data set [10], 28.3 mm.

Regarding `O=P(OCc1ccccc1)(OCc1ccccc1)[Se]c1ccccc1`, the zone of inhibition at 100 µg/mL in [2] was found to be 20.3 mm; in [4], 24.3 mm; in [7], 23.4 mm; in data set [8], 27.3 mm; in [10], 25.9 mm.

As to `CC(C)OP(=O)(OC(C)C)[Se]c1ccccc1`, the Activity entry in [1], in data set [3], in data set [5], in data set [6] and in data set [9] was “Non-toxic” each time. The zone of inhibition at 100 µg/mL was found to be 30.5 mm in data set [2]; 33.4 mm in data set [4]; 33.1 mm in [7]; 35.1 mm in data set [8]; 38.6 mm in data set [10].

With `CCOP(=O)(OCC)Sc1ccccc1`, the Activity entry in data set [1], in data set [3], in data set [5], in [6] and in data set [9] was “Non-toxic” throughout. The zone of inhibition at 100 µg/mL came to 22.5 mm in data set [2]; 23.6 mm in [4]; 20.6 mm in [7]; 21 mm in data set [8]; 26.4 mm in data set [10].

For the molecule `O=P(OCc1ccccc1)(OCc1ccccc1)Sc1ccccc1`, the zone of inhibition at 100 µg/mL in data set [2] was 25.1 mm; in data set [4] it was 25.4 mm; in data set [7], 19.8 mm; in data set [8], 22.9 mm; in data set [10], 28.1 mm.

Take `O=C(N[C@H](CO)[C@H](O)c1ccc([N+](=O)[O-])cc1)C(Cl)Cl` [CHLORAMPHENICOL]: the zone of inhibition at 100 µg/mL in data set [2] stood at 30.9 mm; in [4], 33.6 mm; in data set [7], 33.4 mm; in [8], 35 mm.
